Values joined by “and” are separate entries in the source; they are usually repeats but may differ in a detail not shown here. Identical values can stand only once.
What was measured:
[1] = 40 mg kg^–1; cited from earlier work
[2] = literature value for comparison; cited from earlier work
H1 histone = H1 histone binding by steady-state fluorescence quenching; conditions: 300 K, ±2σ
[3] = target: human serum albumin (HSA) (Homo sapiens, UniProt P02768); assay: HSA binding by steady-state fluorescence quenching; conditions: 300 K, ±2σ
Sequence of human serum albumin (HSA) (P02768 25-609): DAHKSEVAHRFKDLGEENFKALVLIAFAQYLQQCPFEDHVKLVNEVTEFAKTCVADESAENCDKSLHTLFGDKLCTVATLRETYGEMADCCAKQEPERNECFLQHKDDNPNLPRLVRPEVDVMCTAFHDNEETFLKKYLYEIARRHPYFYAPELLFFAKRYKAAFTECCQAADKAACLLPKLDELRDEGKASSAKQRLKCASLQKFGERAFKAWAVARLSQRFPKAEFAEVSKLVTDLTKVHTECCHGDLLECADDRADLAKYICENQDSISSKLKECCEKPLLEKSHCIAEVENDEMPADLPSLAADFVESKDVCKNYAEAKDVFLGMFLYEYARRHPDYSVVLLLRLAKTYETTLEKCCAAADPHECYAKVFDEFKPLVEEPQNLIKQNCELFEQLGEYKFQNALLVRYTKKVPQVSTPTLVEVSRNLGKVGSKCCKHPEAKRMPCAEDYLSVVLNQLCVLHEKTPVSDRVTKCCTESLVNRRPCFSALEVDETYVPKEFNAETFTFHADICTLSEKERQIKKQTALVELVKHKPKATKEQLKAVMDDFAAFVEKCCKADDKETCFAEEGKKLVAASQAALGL
Outline: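 Human serum albumin (5 μM, 3 mL, freshly prepared in buffer) was titrated with successive additions of test compound stock at 300 K. Excitation was 283 nm and emission was read at 372 nm, with slits of 1 and 5 nm. Fluorescence was inner-filter corrected. KSV came from the Stern–Volmer equation; Ka and n came from log[(F0−F)/F] versus log[Q]. Performed in triplicate.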

Compound | tmax [1] | AUCtotal [2] | CLapp [2] | Vd [2] | t1/2e [2] | KSV × 10^–3 (Stern-Volmer constant), H1 (H1 histone) | n (number of binding sites), H1 (H1 histone) | KSV × 10^–3 (Stern-Volmer constant), HSA [3] | n (number of binding sites), HSA [3]
[Cl][Ru]([Cl])([Cl])[Cl].[Na+].c1ccc2[nH]ncc2c1.c1ccc2[nH]ncc2c1 [KP-1339/IT139, sodium trans-[tetrachloridobis(1H-indazole)ruthenate(III)]] | 2.5 h |  |  |  |  |  |  |  | 
Cc1ccc(C(C)C)cc1.[Cl][Ru]([Cl])[PH]12CN3CN(CN(C3)C1)C2 [RAPTA-C] |  | 891 μg h L^–1 | 0.009 L h^–1 | 0.153 L | 11.47 h | 1.85 ± 0.21 × 10^–3 | 1.06 ± 0.03 | 7.06 ± 1.37 × 10^–3 | 0.87 ± 0.04
N.N.[Cl][Pt][Cl] [cisplatin] |  |  |  |  |  | 2.28 ± 0.59 × 10^–3 | 0.48 and 0.48 ± 0.14 | 0.58 ± 0.14 × 10^–3 | 1.18 ± 0.21

Source: paper PMC6704442 (ACS Omega, 2019)
